In data set [1] the target is Trypanothione reductase (Trypanosoma brucei brucei, UniProt P39051). As to the kind of experiment: Inhibition of Trypanosoma brucei recombinant Trypanothione reductase assessed as decrease in (T[SH]2) formation using trypanothione disulfide as substrate after 15 mins by colorimetric analysis.
A short description of data set [2]: Inhibition of beta-haematin formation by microplate reader analysis relative to hemin. It counts as physicochemical. The essentials: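 Haemin chloride (8 mM stock in DMSO) mixed with serial compound dilutions (0.5-32 mM) in 25% DMSO; formation initiated with 8 M acetate buffer pH 5.0, 18 h at 37 °C. Pellets washed with DMSO, β-haematin dissolved in 0.1 M NaOH, OD 400 nm read versus drug-free controls; BHIA50 expressed as compound equivalents relative to haemin, by linear regression.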

Data set [3] deals with Trypanosoma brucei. As to the kind of experiment: Selectivity index, ratio of IC50 for inhibition of Trypanosoma brucei recombinant Trypanothione reductase to IC50 for trypanocidal activity against bloodstream form of Trypanosoma brucei 221.
For data set [4], the system named is Trypanosoma brucei. As to the kind of experiment: Trypanocidal activity against bloodstream form of Trypanosoma brucei 221 assessed as inhibition of parasite growth at pH 7.4 after 48 hrs by Spectramax plate reader analysis. Conditions: Trypanosoma brucei, 221, 48 h. It counts as functional, organism-based. The essentials: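 Bloodstream-form T. brucei strain 221 grown at 37 °C in modified Iscove's medium; log-phase cells diluted to 0.25 × 10^5 mL⁻¹, exposed to a range of compound concentrations in triplicate at 37 °C. Resazurin added after 48 h, read after a further 16 h. IC50 and IC90 = concentrations inhibiting growth 50% and 90%; mean of triplicate experiments ± SEM.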

Data set [5] deals with Plasmodium falciparum. As to the kind of experiment: Antiplasmodial activity against chloroquine-resistant Plasmodium falciparum K1 infected in human A+ erythrocytes assessed as inhibition of parasite growth after 48 hrs by LDH assay. To be noted: K1, 48 h. It counts as functional, organism-based. The essentials: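 Ring-stage cultures in human A+ erythrocytes (RPMI 1640, A+ serum, D-glucose), 2.5% haematocrit, 1% parasitaemia; twofold serial dilutions in duplicate, DMSO ≤0.5% final. 48 h at 37 °C under 93% N2/3% O2/4% CO2. Growth read as lactate dehydrogenase activity (APAD, lactate, diaphorase, NBT; 550 nm); % inhibition vs controls; IC50 by linear regression; mean of triplicate experiments.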

Data set [6] relates to L6. As to the kind of experiment: Cytotoxicity against rat L6 cells assessed as inhibition of cell growth after 6 days by Spectramax fluorescence plate reader analysis. It counts as cell-based. To be noted: L6, 144 h. The essentials: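 L6 rat skeletal myoblasts seeded at 1×10^4 mL⁻¹ in growth medium containing a range of compound concentrations, incubated 6 days at 37 °C; resazurin added, fluorescence read after a further 8 h. IC50 = concentration inhibiting growth by 50%; mean of triplicate experiments ± SEM.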

Data set [7] in a line: Selectivity index, ratio of IC50 for rat L6 cells to IC50 for bloodstream form of Trypanosoma brucei 221. It counts as toxicity, cell-based. To be noted: read-out: Ratio IC50. The essentials: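 IC50 ratio, L6 over T. brucei. L6 cells seeded at 1×10^4 mL⁻¹ with compound, 6 days at 37 °C, then resazurin, 8 h more, fluorescence read. Log-phase bloodstream T. brucei 221 in modified Iscove's medium at 0.25 × 105 mL⁻¹, compound range in triplicate, 37 °C; resazurin at 48 h, read after 16 h more.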

A short description of data set [8]: Selectivity index, ratio of IC50 for rat L6 cells to IC50 for chloroquine-resistant Plasmodium falciparum K1. It counts as toxicity, cell-based. Conditions: read-out: Ratio IC50. The essentials:
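IC50 ratio, L6 over P. falciparum K1. L6 cells seeded at 1×10^4 mL⁻¹ with compound, 6 days at 37 °C, resazurin added, fluorescence after 8 h. Parasites in A+ erythrocytes (2.5% haematocrit, 1% parasitaemia) with twofold dilutions, 48 h at 37 °C in low-oxygen gas; growth read by LDH activity at 550 nm.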

In data set [9] the target is Acetylcholinesterase (Homo sapiens, UniProt P22303). As to the kind of experiment: Inhibition of human recombinant AChE using acetylthiocholine iodide as substrate preincubated with enzyme for 20 mins prior to substrate addition by Ellman's method. The essentials:
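Ellman assay in 0.1 M phosphate buffer pH 8.0 with hAChE 0.02 u/mL and 333 µM DTNB. At least 10 inhibitor concentrations, in duplicate, preincubated 20 min at 37 °C. Then 450 µM acetylthiocholine iodide, 5 min at 37 °C; absorbance at 414 nm against an uninhibited sample. IC50 by non-linear regression; mean ± S.E.M. of at least 4 experiments.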
(In Ellman's method for cholinesterases, released thiocholine reacts with DTNB.)

A short description of data set [10]: Permeability by PAMPA-BBB assay. It counts as ADME. Conditions: read-out: Peff. The essentials: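 Parallel artificial membrane permeation through porcine brain lipid extract, using PBS:EtOH 70:30; effective permeability Pe reported as mean ± SD of three independent experiments.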

Bounds are passed on as bounds.

Acetylcholinesterase, sequence (P22303 whole entry): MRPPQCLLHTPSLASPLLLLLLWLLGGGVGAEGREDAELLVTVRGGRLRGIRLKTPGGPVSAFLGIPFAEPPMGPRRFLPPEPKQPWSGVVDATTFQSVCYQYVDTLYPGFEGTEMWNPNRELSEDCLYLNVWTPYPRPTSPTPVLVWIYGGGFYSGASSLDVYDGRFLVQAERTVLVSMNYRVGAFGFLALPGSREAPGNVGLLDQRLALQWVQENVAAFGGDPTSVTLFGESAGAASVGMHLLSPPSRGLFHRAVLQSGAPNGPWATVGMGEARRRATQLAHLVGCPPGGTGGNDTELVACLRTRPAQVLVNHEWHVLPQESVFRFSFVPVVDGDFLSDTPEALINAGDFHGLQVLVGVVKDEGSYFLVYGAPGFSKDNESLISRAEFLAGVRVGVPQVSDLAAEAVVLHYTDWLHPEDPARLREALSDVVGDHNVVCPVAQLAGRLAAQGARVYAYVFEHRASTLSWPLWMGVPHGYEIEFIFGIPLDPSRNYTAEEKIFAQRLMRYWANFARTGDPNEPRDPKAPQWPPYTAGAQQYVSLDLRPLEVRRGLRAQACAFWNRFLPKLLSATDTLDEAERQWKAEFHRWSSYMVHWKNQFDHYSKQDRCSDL
Trypanothione reductase, sequence (P39051 whole entry): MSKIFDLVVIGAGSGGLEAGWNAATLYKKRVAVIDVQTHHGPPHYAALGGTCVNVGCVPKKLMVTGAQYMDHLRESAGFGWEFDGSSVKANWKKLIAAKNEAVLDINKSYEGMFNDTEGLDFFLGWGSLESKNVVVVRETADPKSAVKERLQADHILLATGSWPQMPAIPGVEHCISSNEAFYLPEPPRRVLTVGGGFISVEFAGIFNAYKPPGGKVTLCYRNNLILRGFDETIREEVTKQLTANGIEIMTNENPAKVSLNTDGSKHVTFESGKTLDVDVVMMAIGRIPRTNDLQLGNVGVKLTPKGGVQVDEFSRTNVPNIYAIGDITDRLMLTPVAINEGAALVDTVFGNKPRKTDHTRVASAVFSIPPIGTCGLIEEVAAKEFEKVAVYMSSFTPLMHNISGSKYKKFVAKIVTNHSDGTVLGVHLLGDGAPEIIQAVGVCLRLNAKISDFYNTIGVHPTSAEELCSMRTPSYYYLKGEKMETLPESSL

For `CC1=CC2Cc3nc4cc(Cl)ccc4c(N)c3C(C1)C2` (stereo not drawn) [HUPRINE Y], the IC50 in data set [1] is 5000 nM; in [2], more than 4 equiv. For the same compound, the Ratio IC50 in [3] stood at 8.2.

As for `CC1=CC2Cc3nc4ccccc4c(NCCCCCCCCCCNc4c5c(nc6ccccc46)CCCC5)c3C(C1)C2` (stereo not drawn), the IC50 in data set [4] was 240 nM; in data set [5], 3500 nM; in data set [6], less than 1000 nM; in data set [9], 6.46 nM. In addition, in data set [4], the IC90 (commonly the concentration needed for an effect of 90%) is 310 nM. For the same compound, the selectivity ratio in [7] was less than 4.2; in data set [8], less than 0.29. The Papp in data set [10] is 6.3 ×10⁻⁶ cm/s.

Turning to `CC1=CC2Cc3nc4cc(Cl)ccc4c(NCCCCCCCCNc4c5c(nc6ccccc46)CCCC5)c3C(C1)C2` (stereo not drawn), the IC50 worked out at 150 nM in [4]; 390 nM in data set [5]; 1110 nM in [6]; 870 nM in data set [1]; 0.19 equiv in data set [2]. In data set [4], the IC90 was 290 nM. The selectivity ratio was 7.4 in data set [7] and 2.8 in data set [8]. In addition, in [3], the Ratio IC50 was 6.

For the compound `CC1=CC2Cc3nc4ccccc4c(NCCCCCCCCCCCCNc4c5c(nc6ccccc46)CCCC5)c3C(C1)C2` (stereo not drawn), the IC50 in data set [4] was 210 nM; in data set [5], more than 7300 nM; in data set [6], less than 1000 nM; in data set [9], 10.1 nM. Also, in data set [4], the IC90 is 280 nM. Besides, the results for the selectivity ratio in data set [7] and in data set [8] were less than 4.8 and less than 0.14, respectively. In addition, in data set [10], the Papp came to 7.3 ×10⁻⁶ cm/s.

Take `COc1cc2c(cc1OC)CC(CC1CCN(CCCNc3c4c(nc5cc(Cl)ccc35)CC3C=C(C)CC4C3)CC1)C2` (stereo not drawn): the IC50 in data set [4] amounted to 170 nM; in [6], 2060 nM; in data set [1], 4880 nM; in [2] it was 0.42 equiv. Besides, the concentration for an effect of 90% (IC90) in data set [4] came out at 350 nM. In data set [7], the selectivity ratio turned out to be 12. For the same compound, the Ratio IC50 in data set [3] was 29.

`CC1=CC2Cc3nc4ccccc4c(NCCCCCCCCCCCCNc4c5c(nc6cc(Cl)ccc46)CCCC5)c3C(C1)C2` (stereo not drawn): the IC50 in data set [4] was 550 nM; in [5] it was more than 6900 nM; in [6], 2740 nM; in data set [9], 3.66 nM. Further, the IC90 in data set [4] was found to be 750 nM. For the same compound, the figures for the selectivity ratio in [7] and in [8] were 5 and less than 0.4, respectively. For the same compound, in data set [10], the Papp turned out to be 11 ×10⁻⁶ cm/s.

As for `CCN(CC)CCCC(C)Nc1ccnc2cc(Cl)ccc12` (stereo not drawn) [CHLOROQUINE], the IC50 in [2] is recorded as 0.14 equiv.

Compound `CN(C)[C@@H]1C(O)=C(C(N)=O)C(=O)[C@@]2(O)C(O)=C3C(=O)c4c(O)cccc4[C@@](C)(O)[C@H]3C[C@@H]12` [TETRACYCLINE] registered an IC50 in [2] of more than 4 equiv.

As for `CC1=CC2Cc3nc4cc(Cl)ccc4c(NCCCCCCCCCCCCNc4c5c(nc6ccccc46)CCCC5)c3C(C1)C2` (stereo not drawn), the IC50 in data set [4] was 350 nM; in [5], more than 6900 nM; in [6], 1040 nM; in data set [9], 1.92 nM. In data set [4], the IC90 amounted to 520 nM. Also, the selectivity ratio in data set [7] was 3; in data set [8] it was less than 0.15. The Papp in data set [10] came to 10.8 ×10⁻⁶ cm/s.
